Data set [1] in a line: Apparent permeability in human Caco-2 cells at 5 uM measured up to 90 mins by LC-MS/MS analysis. The class given is ADME, cell-based.
The nature of data set [2]: Induction of Zinc-dependent p53 R175H mutant refolding by assessing wild type conformation. In outline: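 Cells grown on coverslips and treated, fixed in 4% paraformaldehyde 10 min, permeabilized in 0.5% Triton X-100 5 min. Stained overnight with conformation-specific antibodies PAB1620 (1:50, wild-type fold) and PAB240 (1:400, misfolded/unfolded), then goat anti-mouse IgG secondary for 40 min.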

The nature of data set [3]: Toxicity in mouse assessed as maximum tolerated dose. The settings on record: in vivo. In outline: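 Acute single-dose test in NCr nu/nu nude mice aged 8–12 weeks, 5 mice per dose. One intraperitoneal injection was given, then health, behaviour and body weight were monitored.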
The test system of data set [4] is TOV112D. Nature of the data set: Anticancer activity against human TOV112D cells harbouring p53 R175H mutant xenografted NCr nu/nu mouse assessed as tumor growth inhibition at 5.73 mg/kg, ip relative to control. The class given is functional. The settings on record: read-out: TGI. In outline:
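Tumors (five per group) were grown to 50 mm³, then the compound was given ip daily. Dimensions were measured every other day, with volume = L × W² × π/6. Significance was tested by Student's t test.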
(In general: Xenograft models place foreign cells or tissue in a host animal.)

Data set [5] is described as follows: Stability in simulated gastric fluid assessed as parent compound remaining measured after 7 hrs at room temperature. The class given is ADME. The settings on record: read-out: Stabilty. In outline:
(§1)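 Incubation in simulated gastric fluid (pH 1–2) at room temperature (~23 °C) or 37 °C. Parent compound remaining quantified by HPLC at 220 and 254 nm, with peak identity confirmed by LC–MS.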

A short description of data set [6]: Binding affinity to Zn(II)+ incubated for 60 mins using FluoZin-3 by fuorescence assay.
Data set [7] deals with TOV112D. Nature of the data set: Growth inhibition of human TOV112D cells harbouring p53 R175H mutant incubated for 3 days by MTS assay. The class given is functional, cell-based. The settings on record: 72 h. In general terms: Tetrazolium dyes change colour on reduction, which living cells bring about.
For data set [8], the target named is hERG (KCNH2) (Homo sapiens, UniProt Q12809). Nature of the data set: Displacement of [3H]-dofetilide from human recombinant ERG at 10 uM relative to control. The settings on record: probe [3H]-dofetilide. Background: Displacement assays read how much labelled ligand stays bound in the presence of the test substance.
hERG (KCNH2), sequence (Q12809 whole entry): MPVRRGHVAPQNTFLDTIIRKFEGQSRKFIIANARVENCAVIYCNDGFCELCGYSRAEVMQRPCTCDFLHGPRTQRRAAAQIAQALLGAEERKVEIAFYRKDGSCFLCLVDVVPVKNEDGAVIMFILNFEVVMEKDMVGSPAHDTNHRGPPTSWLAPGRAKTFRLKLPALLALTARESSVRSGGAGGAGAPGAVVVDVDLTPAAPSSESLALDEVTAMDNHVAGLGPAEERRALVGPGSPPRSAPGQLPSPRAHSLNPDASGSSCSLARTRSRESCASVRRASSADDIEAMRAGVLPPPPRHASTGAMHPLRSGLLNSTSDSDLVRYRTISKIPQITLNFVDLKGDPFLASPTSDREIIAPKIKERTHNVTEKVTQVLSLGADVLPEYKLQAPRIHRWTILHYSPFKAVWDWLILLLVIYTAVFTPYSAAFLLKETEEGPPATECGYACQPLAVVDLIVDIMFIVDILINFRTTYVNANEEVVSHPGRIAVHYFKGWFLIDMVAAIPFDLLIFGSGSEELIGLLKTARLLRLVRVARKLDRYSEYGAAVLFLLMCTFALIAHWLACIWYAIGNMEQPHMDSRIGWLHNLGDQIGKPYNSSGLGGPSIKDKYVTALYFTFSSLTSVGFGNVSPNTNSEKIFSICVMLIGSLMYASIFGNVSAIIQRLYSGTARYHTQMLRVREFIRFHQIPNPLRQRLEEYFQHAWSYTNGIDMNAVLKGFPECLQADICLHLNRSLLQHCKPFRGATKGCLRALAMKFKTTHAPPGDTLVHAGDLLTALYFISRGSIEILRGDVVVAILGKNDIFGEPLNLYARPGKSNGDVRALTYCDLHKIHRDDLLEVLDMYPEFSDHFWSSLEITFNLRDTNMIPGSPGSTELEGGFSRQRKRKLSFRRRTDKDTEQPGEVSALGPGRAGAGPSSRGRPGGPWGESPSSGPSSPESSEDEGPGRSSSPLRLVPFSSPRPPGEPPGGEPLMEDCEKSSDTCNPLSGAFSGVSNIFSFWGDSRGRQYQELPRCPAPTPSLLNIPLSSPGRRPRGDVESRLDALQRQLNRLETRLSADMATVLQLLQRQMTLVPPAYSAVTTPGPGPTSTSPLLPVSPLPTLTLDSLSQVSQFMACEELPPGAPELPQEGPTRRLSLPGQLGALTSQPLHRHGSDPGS
Data set [9] concerns the target 5-hydroxytryptamine receptor 2A (Homo sapiens, UniProt P28223). Kind of data set: Displacement of [125I]+/-DOI from human recombinant 5-HT2A receptor at 10 uM after 60 mins by scintillation counting analysis relative to control. The settings on record: recombinant human 5-HT2A receptor, probe [125I]+/-DOI.
For data set [10], the target named is Sodium-dependent noradrenaline transporter (Homo sapiens, UniProt P23975). Kind of data set: Displacement of [3H]nisoxetine from recombinant human norepinephrine transporter at 10 uM incubated for 120 mins by radiometric scintillation analysis relative to control. The class given is ADME. The settings on record: probe [3H]nisoxetine.
Sodium-dependent noradrenaline transporter, sequence (P23975 whole entry): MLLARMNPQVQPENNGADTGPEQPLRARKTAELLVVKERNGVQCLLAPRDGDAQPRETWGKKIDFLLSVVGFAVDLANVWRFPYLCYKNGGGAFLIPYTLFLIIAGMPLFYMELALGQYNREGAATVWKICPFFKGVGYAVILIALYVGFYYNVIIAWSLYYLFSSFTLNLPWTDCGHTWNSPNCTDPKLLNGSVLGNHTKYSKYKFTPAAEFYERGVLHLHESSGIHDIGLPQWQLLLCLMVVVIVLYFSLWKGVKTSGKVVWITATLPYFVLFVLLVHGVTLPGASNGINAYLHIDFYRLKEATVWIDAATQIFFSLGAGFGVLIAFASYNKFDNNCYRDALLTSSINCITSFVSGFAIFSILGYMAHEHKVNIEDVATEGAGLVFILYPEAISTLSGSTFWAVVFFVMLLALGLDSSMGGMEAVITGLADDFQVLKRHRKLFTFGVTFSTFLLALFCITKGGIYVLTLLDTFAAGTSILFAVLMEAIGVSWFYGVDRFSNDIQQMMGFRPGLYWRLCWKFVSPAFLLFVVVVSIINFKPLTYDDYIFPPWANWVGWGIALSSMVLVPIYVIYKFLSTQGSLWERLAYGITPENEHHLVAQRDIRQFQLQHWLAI
The nature of data set [11]: Binding affinity to Cu(II)+ using CuSO4.
Data set [12] is described as follows: Growth inhibition of human TOV112D cells harbouring p53 R175H mutant incubated for 3 days combination with 5 Gy radiation by MTS assay. The class given is functional, cell-based. The settings on record: TOV-112D, 72 h. The essentials: (§2)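 5000 cells per well seeded to reach 50% confluence the next day, then given serial dilutions of compound; line 1 cells also received 5 Gy γ-irradiation, line 2 cells also received etoposide (level not stated). Growth read by MTS or Calcein AM after 3 days (72 h). EC50 taken from dilution curve; three independent experiments, each in triplicate, Student's t test.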

Data set [13] in a line: Growth inhibition of human TOV112D cells harbouring p53 R175H mutant incubated for 3 days combination with etoposide by MTS assay. The class given is functional, cell-based. The settings on record: TOV-112D, 72 h. In outline:
as §2

Data set [14] is described as follows: Stability in simulated gastric fluid assessed as parent compound remaining measured after 6 hrs at room temperature. The class given is ADME. The settings on record: read-out: Stabilty. The essentials: as §1
The nature of data set [15]: Stability in simulated gastric fluid assessed as parent compound remaining measured at 37 degC. The class given is ADME. The settings on record: simulated gi fluid. In outline: as §1

Calls of active or inactive are those of the source. The rule behind the calls is not given here. Bounds are passed on as bounds.

Results on two compounds are retold here after ChEMBL document CHEMBL4808163, “Benzothiazolyl and Benzoxazolyl Hydrazones Function as Zinc Metallochaperones to Reactivate Mutant p53” (J Med Chem, 2021).

5-hydroxytryptamine receptor 2A, sequence (P28223 whole entry): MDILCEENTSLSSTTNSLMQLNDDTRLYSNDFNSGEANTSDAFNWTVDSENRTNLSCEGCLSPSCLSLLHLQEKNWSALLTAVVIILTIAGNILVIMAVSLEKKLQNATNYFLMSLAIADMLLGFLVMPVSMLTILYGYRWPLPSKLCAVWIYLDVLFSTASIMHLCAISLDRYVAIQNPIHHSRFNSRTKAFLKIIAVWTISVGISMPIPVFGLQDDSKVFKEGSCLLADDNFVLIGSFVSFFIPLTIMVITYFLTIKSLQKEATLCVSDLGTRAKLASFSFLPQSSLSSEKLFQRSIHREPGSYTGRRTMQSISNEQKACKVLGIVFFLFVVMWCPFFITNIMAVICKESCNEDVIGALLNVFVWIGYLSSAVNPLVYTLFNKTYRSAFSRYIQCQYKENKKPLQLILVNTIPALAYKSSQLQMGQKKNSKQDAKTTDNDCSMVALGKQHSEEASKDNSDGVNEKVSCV

Take `C/C(=N\NC(=S)N1CCC1)c1ccccn1`: the Papp (usually the rate of passage across a membrane or cell layer, normalised by area and donor concentration) at […], 5 µM in [1] worked out at 4.4 ×10⁻⁶ cm/s. For the same compound, in data set [2], the outcome was Active. Besides, the maximal tolerated dose (MTD) (commonly the largest dose that counted as tolerated) in data set [3] stood at 5 mg/kg. For the same compound, the inhibition in vivo at 5.73 mg/kg in [4] came to 63%. In addition, in data set [5], the remaining at 7 h is 22%.
Consider `C/C(=N\Nc1nc2ccccc2n1CCN1CCC(F)(F)C1)c1ccccn1`, for which the values for the Kd in data set [6] and in data set [11] were 26 nM and 0.001 pM, respectively. The EC50 (commonly the concentration needed to bring the measured effect to its halfway point) in data set [7] is 151 nM; in data set [12], 180 nM; in [13], 120 nM. Further, the result in data set [2] was Active. Further, the inhibition – broadly, the relative decrease from the control value, in per cent – at 10 µM in data set [8] worked out at 101%. Moreover, the inhibition at 1 h, 10 µM in [9] was 92%. The inhibition at 2 h, 10 µM in data set [10] is -1%. In addition, in data set [14], the remaining at 6 h was above 92%. Also, the Stabilty in [15] is above 82%.
